Usually IC50 stands for the concentration that gives 50% inhibition. The low end stands for greater potency, the high end for weaker potency.

Holding throughout (type): functional, organism-based
Test [1] relates to Plasmodium falciparum. Nature of the test: Antimalarial activity against Plasmodium falciparum Kenyan isolates expressing DHFR Ser108Asn and Cys59Arg or Ser108Asn and Asn51Ile double mutant by [3H]hypoxanthine incorporation assay. A digest of the protocol: (§1)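 Kenyan isolates (Kilifi, 2006–2008) adapted to long-term in vitro culture; dhfr codons 108, 51, 59, 164 genotyped by PCR-RFLP. Cultured in RPMI 1640 with 10% human serum, 25 mM bicarbonate, 2 mM glutamine, 25 mM HEPES, 5 nM para-aminobenzoic acid, 23 nM folic acid, in washed human erythrocytes. Graded drug concentrations; [3H]hypoxanthine incorporation; IC50 by nonlinear regression of dose-response.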

The test system of test [2] is Plasmodium falciparum. Nature of the test: Antimalarial activity against Plasmodium falciparum Kenyan isolates expressing DHFR Ser108Asn, Asn51Ile and Cys59Arg triple mutant by [3H]hypoxanthine incorporation assay. A digest of the protocol:
as §1

The subject of test [3] is Plasmodium falciparum. The test can be described thus: Antimalarial activity against Plasmodium falciparum isolate Kil-164 expressing DHFR Ser108Asn, Asn51Ile, Cys59Arg and Ile164Leu quadruple mutant by [3H]hypoxanthine incorporation assay. The method in brief: as §1
For test [4], the system named is Plasmodium falciparum. Nature of the test: Antimalarial activity against pyrimethamine-resistant Plasmodium falciparum V1S expressing DHFR quadruple mutant with point mutations at codons 108, 51, 59 and 164 gene by [3H]hypoxanthine incorporation assay.
In test [5] the test system is Plasmodium falciparum. Nature of the test: Antimalarial activity against pyrimethamine-sensitive Plasmodium falciparum 3D7 expressing wild type DHFR by [3H]hypoxanthine incorporation assay.
Test [6] concerns Plasmodium falciparum. The test can be described thus: Antimalarial activity against Plasmodium falciparum Kenyan isolates by [3H]hypoxanthine incorporation assay.

For the compound `COc1cc(NCc2ccc3nc(N)nc(N)c3c2C)cc(OC)c1OC` [TRIMETREXATE], the IC50 with Plasmodium falciparum [1] came out at 40.9 nM; in the test on Plasmodium falciparum [2], 20.9 nM; with Plasmodium falciparum [3], 44.7 nM; in the test with Plasmodium falciparum [4], 24.8 nM; in the test with Plasmodium falciparum [5], 1.9 nM; in the test with Plasmodium falciparum [6] it was 30 nM.
In the case of `CC1(C)N=C(N)N=C(N)N1OCCCOc1cc(Cl)c(Cl)cc1Cl`, the concentration for half-maximal inhibition (IC50) in the test with Plasmodium falciparum [1] amounted to 0.069 nM; with Plasmodium falciparum [2] it was 0.1 nM; in the test on Plasmodium falciparum [3], 0.012 nM; in the test with Plasmodium falciparum [4] it was 0.063 nM; with Plasmodium falciparum [5] it was 0.015 nM; in the test on Plasmodium falciparum [6], 0.072 nM.
Take `COc1cc(Cc2cnc(N)nc2N)cc(OC)c1OC` [TRIMETHOPRIM]: the 50% inhibitory concentration (IC50) amounted to 9310 nM with Plasmodium falciparum [1]; 33700 nM with Plasmodium falciparum [2]; 155000 nM in the test with Plasmodium falciparum [3]; 102000 nM in the test with Plasmodium falciparum [4]; 407 nM in the test on Plasmodium falciparum [5]; 29700 nM in the test on Plasmodium falciparum [6].
Regarding `CCc1nc(N)nc(N)c1-c1ccc(Cl)cc1` [PYRIMETHAMINE], the 50% inhibitory concentration (IC50) amounted to 6930 nM with Plasmodium falciparum [4], 3.9 nM in the test on Plasmodium falciparum [5] and 733 nM with Plasmodium falciparum [6].
In the case of `CC1(C)N=C(N)N=C(N)N1c1ccc(Cl)c(Cl)c1` [CHLORCYCLOGUANIL], the IC50 in the test with Plasmodium falciparum [1] stood at 38.1 nM; in the test with Plasmodium falciparum [2], 40 nM; in the test on Plasmodium falciparum [3] it was 87.7 nM; in the test on Plasmodium falciparum [4] it was 92.3 nM; in the test with Plasmodium falciparum [5], 0.011 nM; in the test with Plasmodium falciparum [6], 37.8 nM.
Consider `CN(Cc1cnc2nc(N)nc(N)c2n1)c1ccc(C(=O)N[C@@H](CCC(=O)O)C(=O)O)cc1` [METHOTREXATE], for which the concentration for half-maximal inhibition (IC50) came to 84.9 nM with Plasmodium falciparum [1]; 83.6 nM in the test on Plasmodium falciparum [2]; 56.6 nM in the test on Plasmodium falciparum [3]; 40 nM with Plasmodium falciparum [4]; 49.9 nM in the test on Plasmodium falciparum [5]; 83.6 nM in the test with Plasmodium falciparum [6].

These data come from ChEMBL document CHEMBL1649566, “In vitro activity of antifolate and polymorphism in dihydrofolate reductase of Plasmodium falciparum isolates from the Kenyan coast: emergence of parasites with Ile-164-Leu mutation” (Antimicrob Agents Chemother, 2009).
